These results are taken from ChEMBL document CHEMBL1773058, “Synthesis of 4β-carbamoyl epipodophyllotoxins as potential antitumour agents” (2011).

Activity calls are given as the source filed them. No cut-off for these calls is given here.

In one assay the test system is HOP-62. The assay can be described thus: Growth inhibition of human HOP62 cells after 48 hrs by sulforhodamine B assay. It counts as functional. The conditions noted are these: HOP-62, 48 h. In short, it runs like this: (§1)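 Cells grown in RPMI-1640 (2 mM glutamine, pH 7.4, 10% FCS, penicillin/streptomycin) at 37 °C, 5% CO2. Subconfluent cells trypsinised, used at >97% viability (trypan blue), plated and grown 24 h, then exposed to test materials 48 h in triplicate. Fixed with TCA at 4 °C for 1 h, stained 30 min with 0.4% SRB in 1% acetic acid, dye solubilised in 10 mM Tris pH 10.4, OD read at 540 nm. GI50 reported.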
A general note: The SRB assay estimates cell density from bound dye.

The next assay deals with KB. As to the kind of experiment: Growth inhibition of human KB cells after 48 hrs by sulforhodamine B assay. It counts as functional. In short, it runs like this: as §1
A further assay concerns A2780. The assay can be described thus: Growth inhibition of human A2780 cells after 48 hrs by sulforhodamine B assay. The format is functional. The conditions noted are these: A2780, 48 h. In short, it runs like this:
as §1

Another assay deals with SiHa. As to the kind of experiment: Growth inhibition of human SiHa cells after 48 hrs by sulforhodamine B assay. It counts as functional. In short, it runs like this: as §1
For another assay, the system named is PC-3. The assay can be described thus: Growth inhibition of human PC3 cells after 48 hrs by sulforhodamine B assay. It counts as functional. To be noted: PC-3, 48 h. In short, it runs like this:
as §1

The nature of assay [1]: Growth inhibition of human DWD cells after 48 hrs by sulforhodamine B assay. It counts as functional. In short, it runs like this: as §1
Another assay deals with MCF7. As to the kind of experiment: Growth inhibition of human MCF7 cells after 48 hrs by sulforhodamine B assay. It counts as functional. The conditions noted are these: MCF7, 48 h. In short, it runs like this: as §1
The nature of assay [2]: Growth inhibition of human Gurav cells after 48 hrs by sulforhodamine B assay. The format is functional. In short, it runs like this:
as §1

The next assay concerns ZR-75-1. As to the kind of experiment: Growth inhibition of human ZR-75-1 cells after 48 hrs by sulforhodamine B assay. The conditions noted are these: ZR-75-1, 48 h. The format is functional. In short, it runs like this: as §1
A further assay relates to COLO 205. The assay can be described thus: Growth inhibition of human COLO205 cells after 48 hrs by sulforhodamine B assay. It counts as functional. The conditions noted are these: COLO 205, 48 h. In short, it runs like this: as §1
In a further assay the test system is A549. The assay can be described thus: Growth inhibition of human A549 cells after 48 hrs by sulforhodamine B assay. The format is functional. The conditions noted are these: A549, 48 h. In short, it runs like this: as §1
Assay [3] has as its target DNA topoisomerase 2-alpha (Homo sapiens) (UniProt P11388). As to the kind of experiment: Inhibition of topoisomerase 2 assessed as inhibition of relaxation of supercoiled pBR322 plasmid DNA at 10 uM to 1 mM by ethidium bromide staining. In short, it runs like this: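 Topo II relaxation reaction stopped with 10% SDS, then proteinase K treatment and extraction with chloroform/isoamyl alcohol (24:1). Products resolved on 1% agarose gel in TAE (40 mM Tris-acetate pH 8.0, 1 mM EDTA) and stained with 0.5 µg/ml ethidium bromide.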

Chain of DNA topoisomerase 2-alpha (Homo sapiens) (P11388 whole entry): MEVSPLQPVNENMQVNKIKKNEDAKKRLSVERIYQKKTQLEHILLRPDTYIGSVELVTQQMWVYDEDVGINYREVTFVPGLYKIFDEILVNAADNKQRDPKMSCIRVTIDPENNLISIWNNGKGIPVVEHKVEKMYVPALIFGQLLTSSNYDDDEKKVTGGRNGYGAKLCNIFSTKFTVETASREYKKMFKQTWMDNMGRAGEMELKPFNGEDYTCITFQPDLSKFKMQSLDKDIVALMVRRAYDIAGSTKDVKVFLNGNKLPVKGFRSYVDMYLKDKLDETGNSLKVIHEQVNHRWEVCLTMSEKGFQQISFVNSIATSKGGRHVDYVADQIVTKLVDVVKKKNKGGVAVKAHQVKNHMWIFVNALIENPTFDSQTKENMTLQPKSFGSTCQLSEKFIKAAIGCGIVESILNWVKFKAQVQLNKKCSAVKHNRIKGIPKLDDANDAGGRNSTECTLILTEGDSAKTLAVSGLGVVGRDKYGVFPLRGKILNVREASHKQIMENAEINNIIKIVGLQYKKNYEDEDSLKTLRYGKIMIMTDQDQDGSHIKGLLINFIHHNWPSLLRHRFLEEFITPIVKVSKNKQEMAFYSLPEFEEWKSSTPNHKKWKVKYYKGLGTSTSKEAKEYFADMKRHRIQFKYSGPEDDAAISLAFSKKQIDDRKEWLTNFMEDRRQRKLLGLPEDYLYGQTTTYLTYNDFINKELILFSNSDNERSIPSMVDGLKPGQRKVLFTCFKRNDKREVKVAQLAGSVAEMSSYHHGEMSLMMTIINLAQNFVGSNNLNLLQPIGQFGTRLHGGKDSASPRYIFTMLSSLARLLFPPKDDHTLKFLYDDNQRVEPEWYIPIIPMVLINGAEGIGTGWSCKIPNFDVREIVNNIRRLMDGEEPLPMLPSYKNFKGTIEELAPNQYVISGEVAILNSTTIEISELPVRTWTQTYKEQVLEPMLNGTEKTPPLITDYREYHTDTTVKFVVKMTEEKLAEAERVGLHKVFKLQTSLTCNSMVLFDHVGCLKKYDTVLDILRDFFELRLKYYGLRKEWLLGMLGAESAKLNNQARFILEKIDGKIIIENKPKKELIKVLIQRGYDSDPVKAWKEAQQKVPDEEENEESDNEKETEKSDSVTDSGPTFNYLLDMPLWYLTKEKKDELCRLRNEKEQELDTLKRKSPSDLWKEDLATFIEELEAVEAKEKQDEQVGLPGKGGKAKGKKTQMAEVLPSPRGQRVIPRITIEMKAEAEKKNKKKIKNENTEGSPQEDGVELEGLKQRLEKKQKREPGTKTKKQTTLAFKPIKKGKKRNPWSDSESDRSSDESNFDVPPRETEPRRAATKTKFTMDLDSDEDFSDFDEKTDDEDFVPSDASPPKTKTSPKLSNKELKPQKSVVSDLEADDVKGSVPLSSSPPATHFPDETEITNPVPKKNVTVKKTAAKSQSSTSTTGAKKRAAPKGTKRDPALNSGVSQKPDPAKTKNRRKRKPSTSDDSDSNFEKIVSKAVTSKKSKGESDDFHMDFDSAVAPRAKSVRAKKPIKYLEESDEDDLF

For `COc1cc([C@@H]2c3cc4c(cc3[C@@H](OC(=O)NCc3ccc(C(F)(F)F)cc3)[C@H]3COC(=O)[C@H]23)OCO4)cc(OC)c1OC`, the GI50 (commonly the concentration at which growth is held to half of that of the control) in the assay on HOP-62 is 2300 nM; with KB, 180 nM; in the assay on A2780, 180 nM; with SiHa, 2000 nM; in the assay on PC-3 it was 2100 nM; in assay [1], 2000 nM. The 50% growth inhibitory concentration (GI50) in the assay with MCF7 was 180 nM; in [2], 190 nM; with ZR-75-1, 160 nM; with COLO 205, 150 nM; in the assay on A549, less than 100 nM.
As for `COc1cc([C@@H]2c3cc4c(cc3[C@@H](OC(=O)NCCc3c[nH]c5ccccc35)[C@H]3COC(=O)[C@H]23)OCO4)cc(OC)c1OC`, the GI50 is 2100 nM in the assay on HOP-62; 180 nM in the assay on KB; 110 nM with A2780; 1800 nM in the assay with SiHa; 160 nM in the assay on PC-3; less than 100 nM in assay [1]. The GI50 with MCF7 was 160 nM; in [2], 120 nM; with ZR-75-1, 130 nM; in the assay on COLO 205, 120 nM; in the assay on A549 it was less than 100 nM. Moreover, the inhibition result in assay [3] was “Active”.
Take `COc1cc([C@@H]2c3cc4c(cc3[C@@H](O[C@@H]3O[C@@H]5CO[C@@H](C)O[C@H]5[C@H](O)[C@H]3O)[C@H]3COC(=O)[C@H]23)OCO4)cc(OC)c1O` [ETOPOSIDE]: the GI50 is 800 nM with HOP-62; 300 nM in the assay with KB; 1300 nM in the assay on A2780; 3100 nM in the assay with SiHa; 2600 nM in the assay on PC-3; 600 nM in assay [1]. Moreover, the GI50 with MCF7 was 2100 nM; in assay [2], 500 nM; in the assay on ZR-75-1 it was 200 nM; in the assay with COLO 205, 130 nM; in the assay on A549, 3080 nM.
As for `COc1cc([C@@H]2c3cc4c(cc3[C@@H](OC(=O)NCC3CC3)[C@H]3COC(=O)[C@H]23)OCO4)cc(OC)c1OC`, the GI50 in the assay with HOP-62 was found to be 2500 nM; in the assay with KB, 2400 nM; with A2780 it was 2000 nM; with SiHa it was 2300 nM; in the assay with PC-3, 2300 nM; in assay [1] it was 2000 nM. The concentration for 50% growth inhibition (GI50) is 2300 nM with MCF7; 180 nM in assay [2]; 190 nM in the assay on ZR-75-1; 2500 nM in the assay on COLO 205; less than 100 nM in the assay with A549.
In the case of `COc1cc([C@@H]2c3cc4c(cc3[C@@H](OC(=O)NCCN(C)C)[C@H]3COC(=O)[C@H]23)OCO4)cc(OC)c1OC`, the concentration for 50% growth inhibition (GI50) was 120 nM in the assay with HOP-62; 160 nM in the assay on KB; 120 nM in the assay on A2780; 2100 nM in the assay with SiHa; 150 nM with PC-3; less than 100 nM in assay [1]. Further, the GI50 with MCF7 is 110 nM; in [2], 150 nM; with ZR-75-1, less than 100 nM; in the assay on COLO 205 it was 2100 nM; in the assay with A549, less than 100 nM.
As to `C#CCNC(=O)O[C@@H]1c2cc3c(cc2[C@@H](c2cc(OC)c(OC)c(OC)c2)[C@H]2C(=O)OC[C@@H]21)OCO3`, the GI50 in the assay with HOP-62 is 140 nM; with KB it was 170 nM; in the assay on A2780, 160 nM; in the assay on SiHa, 1900 nM; in the assay on PC-3 it was 160 nM; in [1] it was less than 100 nM. Moreover, the concentration for 50% growth inhibition (GI50) in the assay with MCF7 is 190 nM; in assay [2] it was 140 nM; in the assay with ZR-75-1, 140 nM; in the assay with COLO 205 it was 2700 nM; in the assay on A549, less than 100 nM.
For `CCCNC(=O)O[C@@H]1c2cc3c(cc2[C@@H](c2cc(OC)c(OC)c(OC)c2)[C@H]2C(=O)OC[C@@H]21)OCO3`, the GI50 in the assay on HOP-62 came out at 160 nM; with KB, 2100 nM; with A2780 it was 190 nM; with SiHa, 1200 nM; in the assay on PC-3 it was 170 nM; in [1] it was 2000 nM. In addition, the 50% growth inhibitory concentration (GI50) with MCF7 is 2000 nM; in [2] it was 170 nM; with ZR-75-1, 190 nM; in the assay on COLO 205, 2700 nM; with A549 it was less than 100 nM.
As to `COc1cc([C@@H]2c3cc4c(cc3[C@@H](OC(=O)N3CCOCC3)[C@H]3COC(=O)[C@H]23)OCO4)cc(OC)c1OC`, the concentration for 50% growth inhibition (GI50) with HOP-62 was 130 nM; with KB it was 120 nM; in the assay on A2780, 130 nM; in the assay with SiHa it was 1400 nM; with PC-3 it was 160 nM; in assay [1], less than 100 nM. Moreover, the GI50 in the assay on MCF7 was 160 nM; in assay [2], 140 nM; in the assay on ZR-75-1, 140 nM; with COLO 205 it was 2700 nM; in the assay on A549 it was less than 100 nM. For the same compound, the inhibition entry in assay [3] was “Active”.
As to `O=c1[nH]cc(F)c(=O)[nH]1` [FLUOROURACIL], the GI50 was determined as 4100 nM in the assay on HOP-62; 5200 nM in the assay on KB; 3500 nM in the assay on A2780; 6300 nM in the assay with SiHa; 12000 nM in the assay on PC-3; 6100 nM in assay [1]. For the same compound, the 50% growth inhibitory concentration (GI50) in the assay with MCF7 was determined as 2800 nM; in assay [2], 3100 nM; in the assay on ZR-75-1 it was 2300 nM; in the assay on COLO 205, 2800 nM; in the assay on A549 it was 2400 nM.
Consider `COCCNC(=O)O[C@@H]1c2cc3c(cc2[C@@H](c2cc(OC)c(OC)c(OC)c2)[C@H]2C(=O)OC[C@@H]21)OCO3`, for which the GI50 in the assay with HOP-62 was 120 nM; in the assay with KB, 150 nM; with A2780, 150 nM; in the assay with SiHa, 2400 nM; in the assay on PC-3, 160 nM; in assay [1] it was less than 100 nM. The concentration for 50% growth inhibition (GI50) in the assay on MCF7 is 150 nM; in assay [2], 140 nM; in the assay with ZR-75-1, less than 100 nM; in the assay on COLO 205, 2200 nM; with A549 it was less than 100 nM.
Turning to `COc1cc([C@@H]2c3cc4c(cc3[C@@H](OC(=O)NC(C)C)[C@H]3COC(=O)[C@H]23)OCO4)cc(OC)c1OC`, the GI50 in the assay with HOP-62 is 2100 nM; with KB, 180 nM; in the assay on A2780, 140 nM; in the assay on SiHa it was 190 nM; in the assay with PC-3, 190 nM; in assay [1], less than 100 nM. For the same compound, the concentration for 50% growth inhibition (GI50) with MCF7 is 190 nM; in [2] it was 160 nM; with ZR-75-1, 150 nM; with COLO 205, 2700 nM; in the assay on A549, less than 100 nM.
As to `COc1cc([C@@H]2c3cc4c(cc3[C@@H](OC(=O)N(C)C)[C@H]3COC(=O)[C@H]23)OCO4)cc(OC)c1OC`, the 50% growth inhibitory concentration (GI50) in the assay with HOP-62 is 130 nM; in the assay on KB, 180 nM; with A2780, 180 nM; in the assay with SiHa, 2100 nM; with PC-3 it was 150 nM; in assay [1], less than 100 nM. Also, the GI50 in the assay on MCF7 is 160 nM; in assay [2], 170 nM; with ZR-75-1 it was 120 nM; in the assay with COLO 205 it was 2100 nM; in the assay with A549 it was less than 100 nM.
